Screening data as filed in PubChem BioAssay.
Only some compounds are listed: those with a hit (about 2.6% of all), similar ones and a draw of the others.
esBAF inh – Bmi1 luciferase reporter increase in mESCs, primary screen, esBAF inhibitor project, mouse ES cells, Bmi1 luciferase knock-in, single point. 350,000 tested, 2% active. reporter increase, % at 12.5 µM. 24 h; 100% = twice the neutral-well signal; in the data active means activation above about 40%;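 further: 0% = median of the plate's neutral control wells and 100% = double that signal; a rise in the Bmi1 reporter signal indicates esBAF inhibition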
ARFGAP1 inh – inhibitors of rat ARFGAP1 GAP activity, primary screen, biochemical, fluorescence polarization, GDP tracer. Arfgap1-stimulated ARF1 GTP hydrolysis, GDP FP detection. 360,000 tested, 0.26% active. inhibition, % at 16.5 µM. ADP-ribosylation factor GTPase-activating protein 1 (Rattus norvegicus), Q62848;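 active means inhibition above a per-plate limit, mean inhibition of low control wells plus 3 SD, cut at about 25% in these data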;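 further: 0% = DMSO wells with enzyme and 100% = wells lacking Arfgap1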
Target sequence (Q62848 1-136 limits assumed): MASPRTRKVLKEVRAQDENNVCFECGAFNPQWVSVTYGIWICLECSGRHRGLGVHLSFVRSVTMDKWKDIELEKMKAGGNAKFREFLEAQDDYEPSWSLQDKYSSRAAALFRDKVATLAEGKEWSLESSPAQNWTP
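System: truncated rat Arfgap1 GAP domain / Medium: HEPES-based buffer, pH 7.5 / Also added: N-terminally truncated human ARF1-GTP substrate / Incubation: enzyme reaction 120 min at 25 °C after 20 min preincubation / Measured by: FP of antibody-bound GDP Alexa 633 tracer, ex 620/em 688 nm / Replicates: singlicate, each compound tested once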
SMARCA2 act – SMARCA2 (BRM) function activators, primary screen, cell-based, luminescence, high throughput; MG213 cells, MMTV-luciferase reporter, dexamethasone, overnight; activation, % at 9.1 µM; 370,000 tested, 1% active; AID 652017, 2013; in the data active means activation above about 7.8%;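 further: 0% = vehicle wells and 100% = reference activator wells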
ASAP1 inh – inhibitors of human ASAP1 ArfGAP activity, primary screen, biochemical, fluorescence polarization | ASAP1-stimulated ARF1 GTP hydrolysis, GDP FP detection | AID 624377, 2012 | 360,000 tested, 0.19% active | inhibition, % at 16.5 µM | Arf-GAP with SH3 domain, ANK repeat and PH domain-containing protein 1 (Homo sapiens), …; in the data active means inhibition above about 25%;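 further: 0% = vehicle with enzyme and substrate and 100% = no enzyme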
Starred values were filed as active, the others as inactive; nt = no result given.

SMILES | esBAF inh | ARFGAP1 inh | SMARCA2 act | ASAP1 inh
COC(=O)C(Cc1ccc(OC(=O)c2ccc(C(F)(F)F)cc2)cc1)N1Cc2ccccc2C1=O (configuration not stated) | 46* | nt | nt | nt
C=CCn1cnc2c(c1=O)c1nc3ccccc3nc1n2/N=C/c1cc(OC)c(OC)c(OC)c1 | -4 | 4 | -4 | 14
Cc1ccc(S(=O)(=O)Nc2ccc3c(c2)C(=O)N([C@H](C)CO)C[C@H](C)[C@@H](CN(C)Cc2ccc4c(c2)OCO4)O3)cc1 | -3 | nt | nt | nt
Cc1cc(C)c2c(N)c(C(=O)NN)sc2n1 | nt | 1 | -2 | -4
Nc1nc(CSc2ccccn2)nc(Nc2ccccc2)n1 | 52* | -2 | -1 | -8
CCN(CC)c1ccc(NC(=O)C2CC3CCC2C3)cc1 (configuration not stated) | 48* | 9 | 4 | 4
CCC(=O)N1[C@@H]2Cn3c(cccc3=O)[C@H]1[C@@H](C(=O)N1CCCCC1)[C@@H]2CO | 3 | nt | nt | nt
Cc1cc(C)c2c(N)c(C(=O)N/N=C/c3ccccc3)sc2n1 | 46* | 1 | 3 | 10
O=C(Cn1cc2c(n1)CCCC2)Nc1cc(-c2cccc(Cl)c2)no1 | 51* | 7 | -1 | 8
COc1ccc(-c2cnc3c(c2)C(=O)N([C@H](C)CO)C[C@@H](C)[C@H](CN(C)C)O3)cc1 | -1 | nt | nt | nt
COc1ccc(/[N+]([O-])=C/c2ccco2)cc1 | 55* | -2 | 6 | 2
CCCCSc1nsc(NC(C)=O)n1 | nt | 7 | 3 | -4
COc1ccc(S(=O)(=O)Nc2cccc3c2O[C@@H](CN(C)S(=O)(=O)c2cn(C)cn2)[C@@H](C)CN([C@H](C)CO)C3=O)cc1 | -4 | nt | nt | nt
COc1ccc(N/C=C\C(=O)c2ccc(Br)cc2)cc1OC | nt | -2 | 3 | -6
CSc1ccccc1OCc1cc(C(=O)N(C)C(C)c2ccccn2)no1 (configuration not stated) | 0 | -5 | 3 | -6
C[C@@H]1CCCCO[C@H](CN(C)C(=O)Nc2cccc3ccccc23)[C@H](C)CN([C@@H](C)CO)C(=O)c2cc(NC(=O)NC3CCCCC3)ccc2O1 | -6 | nt | nt | nt
O=C(C1CCCC1)N1C[C@@H]2[C@H](c3ccccc31)[C@@H](CO)N2C(=O)c1cccnc1 | 6 | nt | nt | nt
Cc1cc(C(=O)CSc2nncs2)c(C)n1-c1ccc2c(c1)OCO2 | 80* | -14 | 0 | 11
O=C(C[C@H]1C[C@H]2c3cc(NS(=O)(=O)c4ccc(F)cc4)ccc3O[C@H]2[C@@H](CO)O1)NCc1cc(F)ccc1F | 4 | nt | nt | nt
CCOC(=O)c1ccc2nc(C)c(CCC(C)=O)c(Cl)c2c1 | 63* | -4 | 1 | 4
Cc1ccc(O)c(C(=O)c2cnn(-c3ccccc3)c2)c1 | 50* | 8 | 3 | 0
Oc1ccccc1C=NNc1nc2ccccc2s1 | 51* | 16 | -2 | -2
CC(C)Cc1nnc(NC(=O)Nc2ccccc2)s1 | 53* | -7 | -1 | -4
CC(=O)N1[C@@H]2c3ccc(C4=CCCCC4)c(=O)n3C[C@H]1[C@H](CO)[C@H]2C(=O)NCc1cc(F)cc(F)c1 | -1 | nt | nt | nt
COc1cc(Cl)c(C)cc1NC(=O)c1ccc2c(c1)OCO2 | 46* | 12 | 1 | -1
SMILES | esBAF inh | ARFGAP1 inh | SMARCA2 act | ASAP1 inh
CC(=O)Nc1sc2c(c1C#N)CCCC2 | 5 | -2 | -2 | -3
C[C@@H]1CCCCO[C@@H](CN(C)S(=O)(=O)c2cn(C)cn2)[C@H](C)CN([C@H](C)CO)C(=O)c2cc(NC(=O)Nc3ccc4c(c3)OCO4)ccc2O1 | 60* | nt | nt | nt
O=C(NC1CCCCC1)c1cc(-c2ccccc2O)on1 | 83* | 14 | 0 | -1
Cc1ccc(-c2cc(NC(=O)c3ccccc3)on2)cc1 | 60* | 8 | 1 | 1
CN(C)C(=O)C[C@H]1C[C@@H]2c3cc(NC(=O)Nc4ccccc4)ccc3O[C@@H]2[C@@H](CO)O1 | 6 | nt | nt | nt
CC1CCCCN1C(=O)COC(=O)c1cc(Cl)c2c(c1)OCO2 (configuration not stated) | 55* | 11 | 2 | 3
COc1ccc(-n2c(C)cc(C3=NNC(=NC4CC4)SC3)c2C)cc1 | nt | 3 | 9.8* | 6
CC1CCc2c(sc(NC(=O)/C=C/c3cccs3)c2C(=O)O)C1 (configuration not stated) | 53* | -3 | 0 | -3
Cc1ccccc1CNC(=O)Nc1ccc(Cl)cc1 | 61* | 8 | 7 | -14
Cc1nn(CC(=O)Nc2ccccn2)c(=O)c2ccccc12 | -4 | 5 | 5 | 13
O=C(NC1CCCC(C(F)(F)F)C1)c1ccc([N+](=O)[O-])o1 (configuration not stated) | 19 | 4 | 7.9* | 6
Cc1ccccc1C1CCCN(C(=O)c2cc(COc3c(F)cccc3F)on2)C1 (configuration not stated) | -2 | -7 | -5 | -2
